In one data set the test system is HL-60. Description: Cytotoxicity against human HL60 cells up to 10 uM after 48 to 72 hrs by alamar blue assay. The data set is classed as cell-based. For orientation: Resazurin is reduced to fluorescent resorufin, in cell work by metabolically active cells.
The subject of another data set is SF-539. Description: Cytotoxicity against human SF539 cells up to 10 uM after 48 to 72 hrs by alamar blue assay. The data set is classed as cell-based.
Data set [1] can be described thus: Cytotoxicity against human CRL8155 cells up to 10 uM after 48 to 72 hrs by alamar blue assay. The format is cell-based.
The subject of another data set is HCC 2998. Description: Cytotoxicity against human HCC2998 cells up to 10 uM after 48 to 72 hrs by alamar blue assay. The data set is classed as cell-based.
The test system of data set [2] is Cryptosporidium parvum. Description: Antiparasitic activity against Cryptosporidium parvum sporozoites infected in human HCT8 cells assessed as reduction of parasites level treated 1 hr after infection measured after 24 hrs. The data set is classed as functional, organism-based. The conditions noted are these: HCT-8. The gist of the method:
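HCT-8 human intestinal cells infected with C. parvum sporozoites at a 1:1 ratio of HCT-8 cells to sporozoites. Cultures were exposed to a range of inhibitor concentrations starting 1 h after infection. Parasite numbers were counted after 24 h of infection.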

A further data set relates to Toxoplasma gondii. Description: Antiparasitic activity against Toxoplasma gondii infected in human fibroblasts assessed as reduction of parasite invasion. The format is functional, organism-based.
Data set [3] has as its system Cryptosporidium parvum. Description: Antiparasitic activity against Cryptosporidium parvum sporozoites infected in human HCT8 cells assessed as reduction of parasites level treated immediately after infection measured after 24 hrs. The conditions noted are these: HCT-8. The data set is classed as functional, organism-based. The gist of the method:
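Human intestinal HCT-8 cells were infected with C. parvum sporozoites, one sporozoite per host cell. Inhibitor was added at varying concentrations at the time of infection. Parasites present were counted 24 h after infection.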

The target of data set [4] is T1, Calmodulin-domain protein kinase 1 (Toxoplasma gondii, UniProt Q9BJF5).
T1 sequence (Q9BJF5 whole entry): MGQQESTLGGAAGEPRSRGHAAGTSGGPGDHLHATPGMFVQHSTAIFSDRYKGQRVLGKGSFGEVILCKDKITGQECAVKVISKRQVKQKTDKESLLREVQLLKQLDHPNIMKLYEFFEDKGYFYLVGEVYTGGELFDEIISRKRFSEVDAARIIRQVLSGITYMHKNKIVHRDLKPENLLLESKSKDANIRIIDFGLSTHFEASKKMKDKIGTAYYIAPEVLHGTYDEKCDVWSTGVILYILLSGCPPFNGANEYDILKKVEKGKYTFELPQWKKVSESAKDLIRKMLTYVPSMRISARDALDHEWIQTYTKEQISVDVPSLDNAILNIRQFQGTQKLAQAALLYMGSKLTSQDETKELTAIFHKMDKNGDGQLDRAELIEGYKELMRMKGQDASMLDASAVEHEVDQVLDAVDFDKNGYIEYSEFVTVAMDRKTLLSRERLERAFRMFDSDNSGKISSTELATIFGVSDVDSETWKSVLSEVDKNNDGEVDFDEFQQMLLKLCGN
The format is cell-free, Plasma.

The source made the active and inactive calls. The calls are words filed in the database; no cut-off is given here. Some results are limits rather than exact numbers.

Broadly, the IC50 is the concentration needed to halve the response being measured.

`CS(=O)(=O)N1CCC(n2nc(Cc3cccc4ccccc34)c3c(N)ncnc32)CC1`: the Activity result (in the data set on HL-60; in the data set with SF-539; in data set [1]; in the data set on HCC 2998) was “Non-toxic” each time.

Turning to `COc1ccc2cc(-c3nn(C(C)C)c4ncnc(N)c34)ccc2c1`, the Activity result (with HL-60; with SF-539; in data set [1]; in the data set on HCC 2998) was “Non-toxic” in each case.

Turning to `CCN1CCC(Cn2nc(Cc3cccc4ccccc34)c3c(N)ncnc32)CC1`, the Activity entry (in the data set on HL-60; with SF-539; in data set [1]; in the data set with HCC 2998) was “Non-toxic” in each case.

Regarding `CC(C)n1nc(-c2cnc3ccccc3c2)c2c(N)ncnc21`, the Activity entry (with HL-60; in the data set with SF-539; in data set [1]; in the data set on HCC 2998) was “Non-toxic” throughout.

As to `CC(C)c1cccc(-c2nn(C(C)C)c3ncnc(N)c23)c1`, the Activity entry (with HL-60; with SF-539; in data set [1]; in the data set with HCC 2998) was “Non-toxic” each time.

Turning to `Nc1ncnc2c1c(Cc1cccc3ccccc13)nn2CC1CCNCC1`, the Activity result (in the data set on HL-60; with SF-539; in data set [1]; in the data set on HCC 2998) was “Non-toxic” in each case.

For `CC(C)n1nc(-c2ccc3ccccc3c2)c2c(N)ncnc21`, the Activity result (in the data set on HL-60; in the data set on SF-539; in data set [1]; with HCC 2998) was “Non-toxic” in each case.

In the case of `CC(C)(C)n1nc(-c2ccc3ccccc3c2)c2c(N)ncnc21`, the Activity result in the data set on HL-60 was “Non-toxic”; in the data set on Cryptosporidium parvum [2] it was “Dose-dependent effect”; in the data set with SF-539 it was “Non-toxic”; in data set [1], “Non-toxic”; with Cryptosporidium parvum [3], “Dose-dependent effect”; in the data set on HCC 2998 it was “Non-toxic”. Besides, in the data set on Toxoplasma gondii, the outcome was Active.

`CC(C)(C)n1nc(-c2cccc3ccccc23)c2c(N)ncnc21`: the Activity entry was “Non-toxic” in the data set on HL-60; “Dose-dependent effect” with Cryptosporidium parvum [2]; “Non-toxic” in the data set with SF-539; “Non-toxic” in data set [1]; “Dose-dependent effect” in the data set on Cryptosporidium parvum [3]; “Non-toxic” in the data set on HCC 2998.

Take `CC(C)(C)n1nc(Cc2cccc3ccccc23)c2c(N)ncnc21`: the Activity entry (with HL-60; in the data set with SF-539; in data set [1]; in the data set on HCC 2998) was “Non-toxic” throughout.

Regarding `CCOc1ccc2cc(-c3nn(C(C)C)c4ncnc(N)c34)ccc2c1`, the Activity result (with HL-60; in the data set on SF-539; in data set [1]; with HCC 2998) was “Non-toxic” in each case.

In data set [4], `CC(C)n1nc(-c2ccc3c(c2)sc2ccccc23)c2c(N)ncnc21` registered an IC50 above 3 µM.

Regarding `CC(C)n1nc(-c2ccc(Cl)c(Cl)c2)c2c(N)ncnc21`, the Activity result (in the data set with HL-60; in the data set on SF-539; in data set [1]; in the data set on HCC 2998) was “Non-toxic” in each case.

Regarding `CCN1CCC(CCn2nc(Cc3cccc4ccccc34)c3c(N)ncnc32)CC1`, the Activity result (in the data set on HL-60; with SF-539; in data set [1]; in the data set with HCC 2998) was “Non-toxic” throughout.

For `CCN1CCC(n2nc(Cc3cccc4ccccc34)c3c(N)ncnc32)CC1`, the Activity entry (with HL-60; in the data set with SF-539; in data set [1]; in the data set on HCC 2998) was “Non-toxic” in each case.

Consider `CC(C)n1nc(Cc2cccc3ccccc23)c2c(N)ncnc21`, for which the Activity result with HL-60 is “Non-toxic”; in the data set on Cryptosporidium parvum [2], “Dose-dependent effect”; in the data set on SF-539, “Non-toxic”; in data set [1] it was “Non-toxic”; in the data set on Cryptosporidium parvum [3] it was “Dose-dependent effect”; in the data set on HCC 2998, “Non-toxic”. Moreover, the outcome in the data set with Toxoplasma gondii was Active.

(Values after ChEMBL document CHEMBL1782013, “Discovery of Potent and Selective Inhibitors of Calcium-Dependent Protein Kinase 1 (CDPK1) from C. parvum and T. gondii” (ACS Med Chem Lett, 2010).)
